# Results reported in ChEMBL document CHEMBL1671844, “Structure guided development of potent reversibly binding penicillin binding protein inhibitors” (ACS Med Chem Lett, 2011).
# Columns and labels:
# [1] = biological target: D-alanyl-D-alanine carboxypeptidase (Actinomadura sp. R39) (UniProt P39045); test: Inhibition of Actinomadura R39 PBP assessed as residual activity at 100 uM after 60 mins
# Outline: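 Percentage residual activity of R39 measured with compound at 100 μM, in triplicate.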
# [2] = biological target: D-alanyl-D-alanine carboxypeptidase (Actinomadura sp. R39, UniProt P39045); test: Inhibition of Actinomadura R39 PBP after 60 mins
# Chain of D-alanyl-D-alanine carboxypeptidase (P39045 whole entry): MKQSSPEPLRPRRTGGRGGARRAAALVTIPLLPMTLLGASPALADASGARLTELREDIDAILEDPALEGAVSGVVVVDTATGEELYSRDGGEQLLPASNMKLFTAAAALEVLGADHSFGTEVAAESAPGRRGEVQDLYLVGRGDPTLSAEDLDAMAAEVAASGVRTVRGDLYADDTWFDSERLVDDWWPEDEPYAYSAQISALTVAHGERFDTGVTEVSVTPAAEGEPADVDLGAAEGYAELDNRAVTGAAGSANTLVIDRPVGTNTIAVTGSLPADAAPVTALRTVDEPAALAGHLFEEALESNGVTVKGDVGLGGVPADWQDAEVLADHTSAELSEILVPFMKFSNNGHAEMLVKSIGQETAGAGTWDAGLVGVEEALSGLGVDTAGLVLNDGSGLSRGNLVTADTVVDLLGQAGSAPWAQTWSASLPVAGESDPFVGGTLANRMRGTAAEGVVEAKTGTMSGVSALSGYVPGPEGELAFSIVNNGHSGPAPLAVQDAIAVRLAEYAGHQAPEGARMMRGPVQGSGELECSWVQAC
# Chain of D-alanyl-D-alanine carboxypeptidase (Actinomadura sp. R39) (P39045 whole entry): as above
SMILES,Activity [1] [%],IC50 [2] [nM],Ki [2] [nM]
C[C@H](NC(=O)c1c(F)cccc1F)B(O)O,3,3300,
C[C@@H](NC(=O)c1ccc2sccc2c1)B(O)O,8,2200,
CC(C)c1ccccc1C(=O)N[C@H](C)B(O)O,36,59000,
C[C@@H](NC(=O)c1ccccc1C(c1ccccc1)c1ccccc1)B(O)O,1,< 80,63
C[C@@H](NC(=O)c1c(Cl)cccc1Cl)B(O)O,3,4200,
C[C@@H](NC(=O)c1ccccc1C(=O)c1ccc2ccccc2c1)B(O)O,0,80,105
C[C@@H](NC(=O)c1ccccc1NS(=O)(=O)c1ccccc1)B(O)O,3,370,
C[C@@H](NC(=O)c1c(F)cccc1-c1ccccc1)B(O)O,0,270,
C[C@H](NC(=O)c1ccccc1Cc1ccccc1)B(O)O,16,7200,
C[C@@H](NC(=O)c1ccc2ccccc2c1)B(O)O,19,14000,
C[C@@H](NC(=O)c1ccccc1-c1ccccc1)B(O)O,5,1310,
C[C@@H](NC(=O)c1ccccc1Cc1ccccc1)B(O)O,5,1800,
C[C@@H](NC(=O)c1c(F)cccc1F)B(O)O,0,500,
